Data as given in PMC10345485 (Saudi Pharmaceutical Journal : SPJ, 2023).
“And” between values parts separate entries of the source, which are not always exact repeats. Identical values can stand only once.

Biological target: urease (Canavalia ensiformis, UniProt P07374)
Assay: Urease inhibition assay
Format: biochemical
Details: IC50 (µM) ± SEM, in-vitro urease inhibition
Summary of the method: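 Test compound and enzyme preincubated in pH 6.8 phosphate buffer for 10 min at 37 °C. Phenol and alkali reagents then added. Absorbance read at 625 nm. Percent inhibition calculated as (control absorbance − sample absorbance)/control absorbance × 100. Run in triplicate, with a standard urease inhibitor as positive control. Values given ± SEM.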

Chain of urease (P07374 whole entry, looked up): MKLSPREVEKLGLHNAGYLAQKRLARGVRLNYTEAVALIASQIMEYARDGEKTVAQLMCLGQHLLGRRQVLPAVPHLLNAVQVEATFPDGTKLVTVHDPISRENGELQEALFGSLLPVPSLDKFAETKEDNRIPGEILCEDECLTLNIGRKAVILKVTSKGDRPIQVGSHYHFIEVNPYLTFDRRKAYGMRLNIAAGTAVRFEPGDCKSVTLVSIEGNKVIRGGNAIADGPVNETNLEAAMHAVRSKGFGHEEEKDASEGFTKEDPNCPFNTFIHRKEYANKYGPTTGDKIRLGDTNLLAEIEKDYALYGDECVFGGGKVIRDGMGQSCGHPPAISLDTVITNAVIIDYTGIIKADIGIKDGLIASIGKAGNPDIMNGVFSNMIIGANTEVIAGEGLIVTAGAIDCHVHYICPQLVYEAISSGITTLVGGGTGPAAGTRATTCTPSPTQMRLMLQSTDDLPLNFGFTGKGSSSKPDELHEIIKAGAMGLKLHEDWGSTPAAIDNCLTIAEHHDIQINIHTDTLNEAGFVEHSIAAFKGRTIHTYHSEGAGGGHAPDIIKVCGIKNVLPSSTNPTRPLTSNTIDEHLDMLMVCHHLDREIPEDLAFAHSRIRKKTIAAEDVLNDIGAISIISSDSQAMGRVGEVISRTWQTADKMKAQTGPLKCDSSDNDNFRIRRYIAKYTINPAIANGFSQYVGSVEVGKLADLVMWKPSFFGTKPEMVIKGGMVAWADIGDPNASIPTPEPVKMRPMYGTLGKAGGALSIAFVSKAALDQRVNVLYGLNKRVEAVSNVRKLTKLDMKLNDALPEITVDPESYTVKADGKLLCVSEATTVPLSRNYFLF

IC50 | SMILES
22.2 ± 0.42 µM | Clc1ccc(C=NN=C(Cc2ccccc2)c2ccccc2)c(Cl)c1 [Compound 3, 1-(2,4-dichlorobenzylidene)-2-(1,2-diphenylethylidene)hydrazine]
26.11 ± 0.22 µM | O=[N+]([O-])c1ccc(C=NN=C(Cc2ccccc2)c2ccccc2)cc1 [Compound 4, 1-(1,2-diphenylethylidene)-2-(4-nitrobenzylidene)hydrazine]
34.3 ± 0.65 µM | O=[N+]([O-])c1ccc(O)c(C=NN=C(Cc2ccccc2)c2ccccc2)c1 [Compound 5, 1-(1,2-diphenylethylidene)-2-(2-hydroxy-5-nitrobenzylidene)hydrazine]
28.11 ± 0.22 µM | Clc1ccc(C=NN=C(Cc2ccccc2)c2ccccc2)cc1 [Compound 6, 1-(4-chlorobenzylidene)-2-(1,2-diphenylethylidene)hydrazine]
45.9 µM and 48.3 µM | CSc1ccc(C=NN=C(Cc2ccccc2)c2ccccc2)cc1 [Compound 7, 1-(1,2-diphenylethylidene)-2-(4-(methylthio)benzylidene)hydrazine]
47.9 µM and 45.9 µM | Cc1ccc(C=NN=C(Cc2ccccc2)c2ccccc2)cc1 [Compound 8, 1-(1,2-diphenylethylidene)-2-(4-methylbenzylidene)hydrazine]
48.3 µM and 47.9 µM | Oc1ccc(C=NN=C(Cc2ccccc2)c2ccccc2)cc1 [Compound 9, 1-(1,2-diphenylethylidene)-2-(4-hydroxybenzylidene)hydrazine]
